# High-throughput results deposited in PubChem by Johns Hopkins Ion Channel Center.
# Sampled rows, rich in hits. Any-hit rate of the full collection: about 3.8%.
# KCNQ1 act = potentiators or activators of KCNQ1 channel, primary screen, cell-based, thallium flux, high-throughput. CHO-K1 KCNQ1, thallium flux FluxOR fluorescence; hits give high values. B-score at 10 µM. actives 0.35% (n = 310,000). AID 2648, 2010;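 active means fluorescence ratio B-score, a plate-corrected score, at least three library SD, with initial intensity B-score within 5 SD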
# Target sequence (P51787 whole entry, looked up): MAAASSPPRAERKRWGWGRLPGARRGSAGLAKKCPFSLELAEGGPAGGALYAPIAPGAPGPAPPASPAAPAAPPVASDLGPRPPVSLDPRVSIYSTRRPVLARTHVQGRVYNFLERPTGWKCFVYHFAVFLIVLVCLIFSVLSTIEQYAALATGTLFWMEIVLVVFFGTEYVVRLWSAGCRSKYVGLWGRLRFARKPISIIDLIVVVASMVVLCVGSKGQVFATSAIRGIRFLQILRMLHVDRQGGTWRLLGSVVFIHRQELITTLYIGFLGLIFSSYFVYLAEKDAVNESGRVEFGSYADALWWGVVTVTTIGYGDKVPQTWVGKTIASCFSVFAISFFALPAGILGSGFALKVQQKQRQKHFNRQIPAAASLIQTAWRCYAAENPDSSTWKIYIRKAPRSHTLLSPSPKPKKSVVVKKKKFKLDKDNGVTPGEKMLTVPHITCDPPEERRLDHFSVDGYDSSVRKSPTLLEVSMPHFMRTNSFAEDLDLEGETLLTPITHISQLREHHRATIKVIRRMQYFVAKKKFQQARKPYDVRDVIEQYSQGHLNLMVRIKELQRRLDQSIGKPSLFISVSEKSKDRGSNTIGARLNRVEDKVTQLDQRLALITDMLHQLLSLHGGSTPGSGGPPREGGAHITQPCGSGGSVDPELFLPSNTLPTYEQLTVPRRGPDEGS
#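 System: CHO-K1 cells stably expressing KCNQ1 / Medium: assay buffer for compound exposure, DMSO matched across wells / Reagent: thallium- and potassium-containing depolarizing buffer / Compound: one concentration, matched DMSO / Incubation: 20 min compound pretreatment at room temperature / Measured by: kinetic FluxOR fluorescence, 10 s baseline plus 110 s post-stimulus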
# KCNQ1 block = inhibitors of human KCNQ1 channel, primary screen, cell-based, thallium flux, high-throughput. Potassium voltage-gated channel subfamily KQT member 1 (Homo sapiens), P51787. CHO-K1 KCNQ1, FluxOR thallium flux fluorescence; hits give high values. B-score at 10 µM. actives 1.3% (n = 310,000). AID 2642, 2010;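 active means compounds whose thallium flux B-score, printed positive for inhibition, exceeds three library SD while starting fluorescence stays within three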;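 further: channel opened by potassium depolarization with thallium stimulus after 20 min compound exposure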
# Kir21 inh = inhibitors of mouse Kir2.1 inward-rectifier potassium channel | Inward rectifier potassium channel 2 (Mus musculus), P35561 | HEK293-Kir2.1, FluxOR thallium flux fluorescence; hits give low values | AID 1672, 2009 | actives 0.85% (n = 310,000) | B-score at 10 µM;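 active means fluorescence ratio B-score at or below minus 3 SD of library scores, with starting-brightness B-score within 2 SD, cut at about -4.2 in these data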;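 further: channel flux triggered by added potassium and thallium sulfate stimulus; B-score of peak minus minimum fluorescence over baseline after thallium stimulus; more negative B-score means stronger Kir2.1 block with less thallium influx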
# KCNK3 block = human KCNK3 channel inhibitors, primary screen, CHO cells, FluxOR thallium flux, B-score; Potassium channel subfamily K member 3 (Homo sapiens), O14649; B-score at 10 µM; actives 0.84% (n = 340,000); AID 602410, 2012; FluxOR fluorescence; hits give low values;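 active means B-score under library mean minus 4 SD, starting fluorescence ratio at most library mean plus 5 SD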;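 further: more negative B-score means stronger inhibition of thallium flux through KCNK3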
# KCNK9 block = KCNK9 potassium channel inhibitors, primary screen, HEK293 cells, thallium flux; Potassium channel subfamily K member 9 (Homo sapiens), Q9NPC2; FluxOR thallium flux fluorescence; hits give low values; B-score at 10 µM; actives 1.2% (n = 310,000);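 active means ratio B-score over 3 SD below the library mean, with starting fluorescence within 5 SD of its mean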;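 further: negative B-score means less thallium flux so channel inhibition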
# hERG protect = hERG rescue from dofetilide block, primary screen, cell-based, CHO-hERG, FluxOR thallium flux, dofetilide IC70. Voltage-gated inwardly rectifying potassium channel KCNH2 (Homo sapiens), Q12809. dofetilide IC70 present. activation (rescue from dofetilide block), less the hit threshold, % at 10 µM. actives 0.51% (n = 310,000). AID 1511, 2009;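 active means activation above the mean of controls blocked by dofetilide plus 5 SD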;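 further: thallium influx through hERG after potassium depolarization seen as dye fluorescence rise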
# KCNK3 inh conf = retest of human KCNK3 channel inhibitors, confirmation, CHO cells, FluxOR thallium flux, triplicate. shares compounds with KCNK3 block. FluxOR fluorescence; 0% buffer, 100% carvedilol maximal block. ratio percent of control, % at 10 µM. actives 99% (n = 2,400). AID 651638, 2012;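 active means ratio percent of control, averaged over triplicates, above buffer control mean plus 5 SD, cut at about 64% in these data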;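 further: ratio is the fluorescence rise from min to max over baseline after thallium stimulus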
# KCNK3 noninduced = thallium flux inhibition in non-induced cells, primary screen, counter-screen for KCNK3 inhibitor project, cell-based, non-induced KCNK3 line, FluxOR thallium, triplicate; shares compounds with KCNK3 block; non-induced KCNK3 parental cells; hits give low values; thallium flux ratio (lower = more inhibition) at 10 µM; actives 40% (n = 2,400);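 active means thallium flux ratio, averaged over three wells, more than 5 SD below the buffer control mean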;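 further: host cells are CHO cells without KCNK3 induction; ratio is peak minus trough fluorescence over baseline then normalized to buffer controls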
# Starred values were filed as active, the others as inactive; i = inactive; x = no result shown.
SMILES,KCNQ1 act,KCNQ1 block,Kir21 inh,KCNK3 block,KCNK9 block,hERG protect,KCNK3 inh conf,KCNK3 noninduced
COc1ccc(Cl)cc1NC(=O)CN(C)C(=O)c1cc(-c2ccncc2)nc2ccccc12,i,i,-0.25,-9.2*,i,-20,120*,0.14*
C=C(c1cn(C(C)=O)c2ccccc12)c1cn(C(C)=O)c2ccccc12,x,x,x,-12*,x,x,62*,0.15*
CCOC(=O)/C(C#N)=C\c1ccc(CC)s1,i,i,-0.47,i,i,-3,x,x
COc1cc(NC(=S)NC(=O)CCc2ccccc2)cc(OC)c1,i,i,-0.19,i,i,-6,x,x
COc1ccccc1CNC(=O)Cc1csc(NC(=O)Nc2ccccc2OC)n1,i,i,-0.33,-8.7*,i,-14,99*,i
CSc1ccccc1NC(=O)c1cc(-c2cccnc2)nc2ccc(Br)cc12,i,i,-0.1,-13*,i,-9,109*,0.15*
O=C(Nc1cc(Cl)ccc1-n1cncn1)c1ccc([N+](=O)[O-])o1,i,i,-0.04,i,i,-8,x,x
C[C@H](CO)N1C[C@H](C)[C@@H](CN(C)S(=O)(=O)c2ccccc2)Oc2ccc(NC(=O)C3CC3)cc2C1=O,x,x,x,i,x,x,x,x
COCc1ccc(C(=O)N2CCCC(N(C)Cc3ccccc3)C2)s1 (stereo not drawn),i,i,-0.32,i,i,-4,x,x
CC(C)C(=O)NC(=S)N(Cc1ccccc1)Cc1ccccc1,i,i,-0.41,i,i,-6,x,x
CCSc1nc2ccccc2n1Cc1cccc([N+](=O)[O-])c1,i,i,0.09,-8.8*,i,-4,95*,i
O=[N+]([O-])c1ccc(/C=C/c2ccc3cccc([N+](=O)[O-])c3n2)cc1,i,i,0.51,i,i,-4,x,x
CC[C@]1(C(=O)OC)[C@H]2C(=O)N(Cc3ccccc3)C(=O)[C@H]2[C@H]2CN=C(SCC(=O)c3ccccc3)N21,x,x,x,i,x,x,x,x
Cc1ccc(-c2cc(C(=O)Nc3cccnc3)c3ccccc3n2)s1,i,i,-1.1,-12*,i,-26,100*,0.13*
O=C(Nc1ccc(Cl)cc1F)C1CC(=O)N(Cc2ccco2)C1 (stereo not drawn),x,x,x,i,x,x,x,x
CCOc1cc(/C=N/NC(=O)C(O)(c2ccccc2)c2ccccc2)ccc1OC(=O)c1ccco1,i,i,-0.43,-8.8*,i,-14,83*,i
COc1cccc(NC(=O)c2cc(-c3ccc(OC)cc3OC)nc3ccccc23)c1,i,6*,0.01,-9.4*,i,-9,103*,i
O=c1[nH]c(C2CC2)nc2sc3c(c12)CCCC3,i,i,-0.03,i,i,-6,x,x
CC(C)Cc1nc(N2CCCCC2)c(C#N)c2c1CCC2,i,i,0,-9.6*,i,-10,98*,i
CCN(C(=O)CSc1nc2scc(-c3ccccc3)c2c(=O)n1N)C1CCS(=O)(=O)C1 (stereo not drawn),x,x,x,i,x,x,x,x
Cc1cc(C)cc(NC(=S)Nc2ccc(Cl)c(Cl)c2)c1,i,12*,-2,-14*,i,-18,146*,0.11*
Cc1cccc(Nc2cc(C)c3c(O)cccc3n2)c1C,i,i,-0.91,-9.7*,i,-28,111*,i
Cc1cc(C(=O)N/N=C/c2cc(N=Nc3ccccc3)ccc2O)n[nH]1,i,i,-0.02,i,i,-13,x,x
